15 compounds from ChEMBL document CHEMBL1142988 (J Med Chem, 2007) can be followed below.

The structures appear in SMILES notation. pIC50, pKd: −log10 of the molar value. Calls of active or inactive are those of the source. The rule behind the calls is not given here.

Assay [1] can be described thus: Activity at native AMPA receptor assessed as antagonism of (S)-5-fluoriwillardiine-induced depolarization of neonatal rat spinal cord motorneurones. The assay is classed as functional.
A short description of assay [2]: Antagonist activity at native AMPA receptor assessed as fDR-VRP reduction of neonatal rat spinal cord motorneurones. The assay is classed as functional. The method, boiled down: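 Neonatal (1-5-day-old, non-anaesthetized) rat hemisected spinal cord. Concentration-response curves for antagonist (5 min applications) on the fast component of the dorsal root-evoked ventral root potential, with 2 mM MgSO4 and 50 µM (R)-AP5 (30 min preincubation) to block NMDA receptors; mean ± SEM, n = 3.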

The target of assay [3] is T1, Glutamate NMDA receptor (Rattus norvegicus) (UniProt P35439+Q00959+Q00960+Q00961+Q62645+Q8VHN2+Q9R1M7). The assay is described as follows: Antagonist activity at NMDA receptor assessed as inhibition of NMDA-induced depolarization of neonatal rat spinal cord motoneurons at 10 uM. The assay is classed as functional.
Assay [4] deals with Metabotropic glutamate receptor 1 (Rattus norvegicus) (UniProt P23385). The assay is described as follows: Antagonist activity at mGlu1 receptor assessed as inhibition of DHPG-induced depolarization of neonatal rat motoneurons at 10 uM. The assay is classed as functional.
For assay [5], the target named is Metabotropic glutamate receptor 5 (Rattus norvegicus) (UniProt P31424). The assay can be described thus: Antagonist activity at mGlu5 receptor assessed as inhibition of DHPG-induced depolarization of neonatal rat spinal cord motoneurons at 10 uM. The class given is functional.
In assay [6] the target is Glutamate receptor 2 (Homo sapiens, UniProt P42262). The assay is described as follows: Antagonist activity at human recombinant GLUA2-AMPA receptor expressed in HEK293 cells assessed as inhibition of glutamate-stimulated calcium influx by FLIPR assay. The assay is classed as functional, cell-based.
Assay [7] has as its target Glutamate receptor ionotropic, kainate 1 (Homo sapiens) (UniProt P39086). The assay can be described thus: Antagonist activity at human recombinant GLUK5 receptor expressed in HEK293 cells assessed as inhibition of glutamate-stimulated calcium influx by FLIPR assay. The class given is functional, cell-based. The method in brief: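 Human GLUK5(Q) cells (Bmax of [3H]kainate binding 1.7 pmol/mg) loaded with calcium dye and read on FLIPR. Kb derived from IC50 by Cheng-Prusoff. Mean ± SEM, n = 3.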

For assay [8] the target is unchanged. The assay can be described thus: Antagonist activity at human recombinant GLUK5/GLUK2 expressed in HEK293 cells assessed as inhibition of glutamate-stimulated calcium influx by FLIPR assay. The assay is classed as functional, cell-based.
Assay [9] has as its target Glutamate receptor ionotropic, kainate 2 (Homo sapiens, UniProt Q13002). The assay is described as follows: Antagonist activity at human recombinant GLUK6 expressed in HEK293 cells assessed as inhibition of glutamate-stimulated calcium influx by FLIPR assay. The class given is functional, cell-based.
Assay [10] is described as follows: Antagonist activity at human recombinant GLUK6/GLUK2 expressed in HEK293 cells assessed as inhibition of glutamate-stimulated calcium influx by FLIPR assay. The assay is classed as functional, cell-based.
A short description of assay [11]: Antagonist activity at human recombinant GLUK6/GLUK2 expressed in HEK293 cells assessed as inhibition of glutamate-stimulated calcium influx at 100 uM by FLIPR assay. The assay is classed as functional.
Assay [12] concerns the target Glutamate receptor ionotropic, kainate 1 (Rattus norvegicus, UniProt P22756). The assay is described as follows: Activity at native GLUK5 kainate receptor assessed as antagonism of kainite-induced depolarization of neonatal non-anaesthetised rat dorsal root fibres.
Assay [13] in a line: Antagonist activity at human recombinant GLUK5/GLUK6 expressed in HEK293 cells assessed as inhibition of glutamate-stimulated calcium influx by FLIPR assay. The class given is functional, cell-based.
The target in assay [14] is T1, Glutamate NMDA receptor (Rattus norvegicus). The assay is described as follows: Antagonist activity at NMDA receptor assessed as inhibition of NMDA-induced depolarization of neonatal rat spinal cord motoneurons at 1 uM. The class given is functional.
Assay [15] concerns the target Metabotropic glutamate receptor 1 (Rattus norvegicus) (UniProt P23385). The assay can be described thus: Antagonist activity at mGlu1 receptor assessed as inhibition of DHPG-induced depolarization of neonatal rat spinal cord motoneurons at 1 uM. The assay is classed as functional.
The target of assay [16] is Metabotropic glutamate receptor 5 (Rattus norvegicus) (UniProt P31424). The assay can be described thus: Antagonist activity at mGlu5 receptor assessed as inhibition of DHPG-induced depolarization of neonatal rat spinal cord motoneurons at 1 uM. The class given is functional.

Sequence of Glutamate receptor ionotropic, kainate 2 (Q13002 whole entry): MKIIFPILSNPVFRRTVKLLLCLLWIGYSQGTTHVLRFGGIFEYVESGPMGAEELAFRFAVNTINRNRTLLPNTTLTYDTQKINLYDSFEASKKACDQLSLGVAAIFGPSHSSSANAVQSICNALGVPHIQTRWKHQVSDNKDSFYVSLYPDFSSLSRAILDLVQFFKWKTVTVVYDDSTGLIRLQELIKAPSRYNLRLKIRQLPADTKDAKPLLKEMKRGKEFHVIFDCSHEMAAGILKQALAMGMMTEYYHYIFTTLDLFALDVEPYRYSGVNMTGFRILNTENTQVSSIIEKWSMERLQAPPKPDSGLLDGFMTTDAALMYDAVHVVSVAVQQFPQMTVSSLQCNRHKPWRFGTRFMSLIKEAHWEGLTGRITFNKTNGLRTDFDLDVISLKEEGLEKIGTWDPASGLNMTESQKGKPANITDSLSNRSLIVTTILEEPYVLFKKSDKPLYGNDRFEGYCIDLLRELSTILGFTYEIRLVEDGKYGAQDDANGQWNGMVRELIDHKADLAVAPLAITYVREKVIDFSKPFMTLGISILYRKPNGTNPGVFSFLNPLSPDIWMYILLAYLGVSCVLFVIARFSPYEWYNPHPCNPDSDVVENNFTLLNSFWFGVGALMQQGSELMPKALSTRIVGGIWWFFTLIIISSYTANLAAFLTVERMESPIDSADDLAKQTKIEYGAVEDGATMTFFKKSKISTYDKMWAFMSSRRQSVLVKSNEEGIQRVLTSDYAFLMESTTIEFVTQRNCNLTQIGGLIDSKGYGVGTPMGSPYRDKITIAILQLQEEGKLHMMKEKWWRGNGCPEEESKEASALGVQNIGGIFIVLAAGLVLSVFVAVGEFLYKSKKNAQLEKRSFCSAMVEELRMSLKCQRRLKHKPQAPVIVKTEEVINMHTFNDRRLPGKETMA
Sequence of Glutamate receptor ionotropic, kainate 1 (P22756 whole entry): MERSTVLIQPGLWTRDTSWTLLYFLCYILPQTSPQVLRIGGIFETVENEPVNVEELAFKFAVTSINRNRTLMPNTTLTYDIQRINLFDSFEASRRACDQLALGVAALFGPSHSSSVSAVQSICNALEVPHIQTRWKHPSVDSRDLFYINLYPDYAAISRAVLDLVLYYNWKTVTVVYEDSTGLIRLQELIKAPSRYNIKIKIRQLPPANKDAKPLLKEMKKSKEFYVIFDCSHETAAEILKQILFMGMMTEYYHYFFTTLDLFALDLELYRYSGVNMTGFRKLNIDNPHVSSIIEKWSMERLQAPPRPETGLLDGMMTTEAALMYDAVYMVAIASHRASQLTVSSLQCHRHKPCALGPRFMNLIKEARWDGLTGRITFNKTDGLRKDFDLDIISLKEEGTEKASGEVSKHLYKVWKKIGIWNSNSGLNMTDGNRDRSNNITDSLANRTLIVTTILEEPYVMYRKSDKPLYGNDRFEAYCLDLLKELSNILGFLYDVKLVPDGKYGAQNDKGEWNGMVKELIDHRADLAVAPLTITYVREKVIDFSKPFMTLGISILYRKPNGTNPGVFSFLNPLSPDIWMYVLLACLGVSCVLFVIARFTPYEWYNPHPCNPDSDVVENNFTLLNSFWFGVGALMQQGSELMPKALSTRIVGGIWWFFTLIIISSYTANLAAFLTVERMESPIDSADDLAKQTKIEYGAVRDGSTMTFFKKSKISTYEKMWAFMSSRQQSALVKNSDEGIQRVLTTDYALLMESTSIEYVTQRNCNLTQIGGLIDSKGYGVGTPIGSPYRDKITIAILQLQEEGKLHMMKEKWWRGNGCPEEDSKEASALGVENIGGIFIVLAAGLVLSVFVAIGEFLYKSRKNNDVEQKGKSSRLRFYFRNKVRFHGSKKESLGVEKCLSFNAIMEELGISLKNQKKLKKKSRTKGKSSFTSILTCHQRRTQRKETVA
Sequence of Glutamate receptor ionotropic, kainate 1 (Homo sapiens) (P39086 whole entry): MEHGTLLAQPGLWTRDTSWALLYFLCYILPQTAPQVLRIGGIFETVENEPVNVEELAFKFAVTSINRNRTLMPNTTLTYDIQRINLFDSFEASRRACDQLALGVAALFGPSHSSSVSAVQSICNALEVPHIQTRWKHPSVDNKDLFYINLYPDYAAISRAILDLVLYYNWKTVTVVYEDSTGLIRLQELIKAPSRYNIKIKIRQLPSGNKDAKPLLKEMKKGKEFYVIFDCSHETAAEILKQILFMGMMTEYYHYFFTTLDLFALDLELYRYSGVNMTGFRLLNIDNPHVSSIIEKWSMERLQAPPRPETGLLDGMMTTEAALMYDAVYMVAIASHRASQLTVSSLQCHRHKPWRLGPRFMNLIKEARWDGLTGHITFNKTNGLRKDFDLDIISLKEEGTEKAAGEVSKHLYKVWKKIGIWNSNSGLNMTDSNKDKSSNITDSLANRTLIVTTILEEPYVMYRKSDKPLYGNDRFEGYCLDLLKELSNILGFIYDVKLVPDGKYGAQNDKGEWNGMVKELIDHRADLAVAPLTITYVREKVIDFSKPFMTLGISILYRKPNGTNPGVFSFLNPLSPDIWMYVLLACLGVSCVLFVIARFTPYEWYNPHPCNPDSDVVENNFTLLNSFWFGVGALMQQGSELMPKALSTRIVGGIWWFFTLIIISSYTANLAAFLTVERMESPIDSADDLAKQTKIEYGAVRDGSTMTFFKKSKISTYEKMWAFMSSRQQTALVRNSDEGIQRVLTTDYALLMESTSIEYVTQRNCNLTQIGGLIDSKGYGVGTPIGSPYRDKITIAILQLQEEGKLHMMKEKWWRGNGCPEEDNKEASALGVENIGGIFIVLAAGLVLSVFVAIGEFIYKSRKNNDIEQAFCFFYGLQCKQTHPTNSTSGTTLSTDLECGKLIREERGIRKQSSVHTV
Sequence of Glutamate receptor 2 (P42262 whole entry): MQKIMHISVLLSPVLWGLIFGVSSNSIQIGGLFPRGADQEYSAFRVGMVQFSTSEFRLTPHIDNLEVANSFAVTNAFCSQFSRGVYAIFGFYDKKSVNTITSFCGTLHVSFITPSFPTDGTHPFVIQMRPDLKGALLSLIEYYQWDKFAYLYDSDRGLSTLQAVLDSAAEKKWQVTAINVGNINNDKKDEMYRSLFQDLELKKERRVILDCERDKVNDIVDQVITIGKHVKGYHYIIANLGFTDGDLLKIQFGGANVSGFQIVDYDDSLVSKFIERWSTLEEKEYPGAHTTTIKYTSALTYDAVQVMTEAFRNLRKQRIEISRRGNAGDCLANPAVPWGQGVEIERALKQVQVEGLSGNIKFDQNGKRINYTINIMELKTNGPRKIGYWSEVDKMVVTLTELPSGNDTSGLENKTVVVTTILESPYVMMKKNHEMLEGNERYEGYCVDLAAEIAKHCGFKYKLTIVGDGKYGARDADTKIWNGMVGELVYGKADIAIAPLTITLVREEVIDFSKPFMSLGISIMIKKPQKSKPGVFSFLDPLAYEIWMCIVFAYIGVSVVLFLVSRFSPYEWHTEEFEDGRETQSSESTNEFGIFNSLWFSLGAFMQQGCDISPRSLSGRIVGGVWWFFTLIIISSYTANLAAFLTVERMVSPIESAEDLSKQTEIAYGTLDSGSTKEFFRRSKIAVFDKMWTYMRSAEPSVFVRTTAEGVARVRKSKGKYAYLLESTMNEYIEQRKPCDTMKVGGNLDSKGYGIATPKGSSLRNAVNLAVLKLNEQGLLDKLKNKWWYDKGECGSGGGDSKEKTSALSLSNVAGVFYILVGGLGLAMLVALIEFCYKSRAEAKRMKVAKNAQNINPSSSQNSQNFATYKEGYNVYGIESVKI
Sequence of Metabotropic glutamate receptor 1 (Rattus norvegicus) (P23385 19-1199 limits assumed): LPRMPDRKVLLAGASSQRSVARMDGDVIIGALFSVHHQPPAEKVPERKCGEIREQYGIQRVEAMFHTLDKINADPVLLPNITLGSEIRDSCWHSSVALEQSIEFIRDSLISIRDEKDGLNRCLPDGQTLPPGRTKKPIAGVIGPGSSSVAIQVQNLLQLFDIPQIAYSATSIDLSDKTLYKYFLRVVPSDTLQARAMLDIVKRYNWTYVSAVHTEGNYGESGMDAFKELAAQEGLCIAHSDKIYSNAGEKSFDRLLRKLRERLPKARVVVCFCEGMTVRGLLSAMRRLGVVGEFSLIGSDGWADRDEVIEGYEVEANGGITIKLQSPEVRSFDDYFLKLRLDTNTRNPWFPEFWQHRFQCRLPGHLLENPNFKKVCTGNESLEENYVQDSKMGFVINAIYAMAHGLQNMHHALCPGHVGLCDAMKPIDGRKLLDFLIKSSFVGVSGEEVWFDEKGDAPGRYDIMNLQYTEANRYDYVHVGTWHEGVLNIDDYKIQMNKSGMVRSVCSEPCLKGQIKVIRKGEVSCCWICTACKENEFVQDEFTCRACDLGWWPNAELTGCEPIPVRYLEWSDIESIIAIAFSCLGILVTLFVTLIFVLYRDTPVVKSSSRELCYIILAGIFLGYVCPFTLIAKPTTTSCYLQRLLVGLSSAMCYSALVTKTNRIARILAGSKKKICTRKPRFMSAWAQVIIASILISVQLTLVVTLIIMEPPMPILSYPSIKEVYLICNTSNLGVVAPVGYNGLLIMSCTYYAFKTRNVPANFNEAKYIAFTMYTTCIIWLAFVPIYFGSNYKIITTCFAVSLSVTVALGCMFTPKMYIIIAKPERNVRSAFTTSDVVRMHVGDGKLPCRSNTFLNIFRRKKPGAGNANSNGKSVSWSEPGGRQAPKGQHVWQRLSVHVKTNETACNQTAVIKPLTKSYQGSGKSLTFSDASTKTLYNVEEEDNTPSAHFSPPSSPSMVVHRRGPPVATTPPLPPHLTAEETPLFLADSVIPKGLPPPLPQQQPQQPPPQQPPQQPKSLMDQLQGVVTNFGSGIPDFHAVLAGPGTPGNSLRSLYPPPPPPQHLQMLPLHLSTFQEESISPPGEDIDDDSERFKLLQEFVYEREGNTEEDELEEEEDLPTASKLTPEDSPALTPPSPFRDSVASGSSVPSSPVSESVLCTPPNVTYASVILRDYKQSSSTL

The term pKd denotes the Kd on a negative log10 scale, so that one unit is a factor of ten. What is called pIC50 is −log10 of the IC50, conventionally taken in molar units. Usually Kb stands for the equilibrium dissociation constant of an antagonist, usually derived from a functional assay. Usually inhibition stands for the change of the read-out against control, counted positive when it falls. Regarding `Cc1cn(C[C@H](N)C(=O)O)c(=O)n(Cc2ccsc2C(=O)O)c1=O`, the pKd in assay [1] was 4.08; in [12], 7.74. Moreover, the pIC50 in [2] is 4.79; in assay [6], below 4.00; in assay [9], below 4.00; in assay [10], below 4.00. The result in assay [3], in [4] and in [5] was inactive. Moreover, the Kb amounted to 10 nM in [7] and 8 nM in assay [8]. Moreover, the inhibition at 100 µM in assay [11] stood at 27%.
On to `N[C@@H](Cn1cc(Br)c(=O)n(Cc2ccsc2C(=O)O)c1=O)C(=O)O`, for which, in assay [2], the pIC50 was 4.37. The pKd in assay [12] is 7.60.
As for `N[C@@H](Cn1ccc(=O)n(Cc2ccccc2C(=O)O)c1=O)C(=O)O`, the pIC50 in assay [2] is 3.97; in assay [6], below 3.52; in [9], below 3.52; in assay [10] it was below 3.52. Moreover, the Kb was found to be 600 nM in assay [7], 1000 nM in assay [8] and 800 nM in assay [13].
As to `N[C@@H](Cn1cc(I)c(=O)n(Cc2ccccc2C(=O)O)c1=O)C(=O)O`, the pIC50 in assay [2] was 4.13.
Take `Cc1cn(C[C@H](N)C(=O)O)c(=O)n(Cc2cc(-c3ccccc3)sc2C(=O)O)c1=O`: the negative-log Kd (pKd) was 3.97 in assay [1] and 7.92 in [12]. Besides, the pIC50 in [2] is 4.78; in assay [6], below 4.00; in assay [9], below 4.00; in assay [10], below 4.00. For the same compound, the result in assay [14], in [15] and in assay [16] was inactive. Also, the Kb was 7 nM in [7] and 5 nM in [8].
Regarding `N#Cc1cc2c(cc1[N+](=O)[O-])=NC(=O)C(=O)N=2`, the negative-log Kd (pKd) in assay [12] is 5.86.
With `Cc1cn(C[C@H](N)C(=O)O)c(=O)n(Cc2ccccc2C(=O)O)c1=O`, the pIC50 in [2] is 4.29. Also, in assay [12], the pKd was 7.64.
The matching figures for `Cc1cn(C[C@H](N)C(=O)O)c(=O)n(Cc2ccoc2C(=O)O)c1=O`: 4.60 and 7.10.
The matching figures for `N[C@@H](Cn1cc(C(F)(F)F)c(=O)n(Cc2ccsc2C(=O)O)c1=O)C(=O)O`: 4.26 and 7.26.
For `N[C@@H](Cn1ccc(=O)n(Cc2ccsc2C(=O)O)c1=O)C(=O)O`, the results for the pKd in assay [1] and in assay [12] were 4.15 and 6.98, respectively. The pIC50 in assay [2] was 4.51; in assay [6], below 4.00; in assay [9] it was below 4.00; in assay [10] it was below 4.00. Moreover, the Kb in assay [7] was 120 nM; in [8], 180 nM; in assay [13], 120 nM.
On to `N[C@@H](Cn1ccc(=O)n(Cc2ccoc2C(=O)O)c1=O)C(=O)O`, for which the pIC50 in assay [2] was 4.93. For the same compound, in assay [12], the pKd was 5.73.
On to `N[C@@H](Cn1cc(F)c(=O)n(Cc2ccccc2C(=O)O)c1=O)C(=O)O`, for which the pIC50 in assay [2] is 4.73. In [12], the pKd is 6.45.
`N[C@@H](Cn1cc(Br)c(=O)n(Cc2ccccc2C(=O)O)c1=O)C(=O)O`: the pIC50 in assay [2] is 4.19. Further, in assay [12], the negative logarithm of the Kd (pKd) is 6.99.
On to `NS(=O)(=O)c1cccc2c1c([N+](=O)[O-])cc1nc(O)c(O)nc12` [NBQX], for which the pIC50 in [13] is 4.55; in assay [10], 3.87.
With `Cc1cn(C[C@H](N)C(=O)O)c(=O)n(Cc2c(C(=O)O)sc(Br)c2Br)c1=O`, the pIC50 in assay [2] is 5.55. The pKd in assay [12] is 8.00.
